Assay results as given in ChEMBL document CHEMBL3872252, “New bithiazolyl hydrazones: Novel synthesis, characterization and antitubercular evaluation” (Bioorg Med Chem Lett, 2017).
Values after ≈ are worked out from the molar mass of the structure shown.

Experiments:
[1] = Antitubercular activity against Mycobacterium tuberculosis H37Ra ATCC 25177 dormant stage infected in human THP1 cells measured on day 12 by nitrate reductase assay; type: functional, THP-1; settings: ATCC 25177, 288 h
Staphylococcus aureus [2] = test: Growth inhibition of Staphylococcus aureus at 30 ug/ml; type: functional; settings: read-out: GI
Bacillus subtilis [3] = test: Growth inhibition of Bacillus subtilis at 3 ug/ml; type: functional; settings: read-out: GI
How it was run: (§1)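 Screened against Gram-negative E. coli and P. aeruginosa and Gram-positive S. aureus and B. subtilis. Compound was tested at 3 µg/ml, and the read-out is percent growth inhibition.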

[4] = Cytotoxicity against human THP1 cells by MTT assay; type: toxicity, cell-based, THP-1; settings: for GI50: THP1 cells; for GI90: thp-1
Pseudomonas aeruginosa [5] = test: Growth inhibition of Pseudomonas aeruginosa at 10 ug/ml; type: functional; settings: read-out: GI
Escherichia coli [6] = test: Growth inhibition of Escherichia coli at 3 ug/ml; type: functional; settings: read-out: GI; how it was run: as §1
Bacillus subtilis [7] = test: Growth inhibition of Bacillus subtilis at 30 ug/ml; type: functional; settings: read-out: GI
[8] = Selectivity index, ratio of GI50 for human MCF7 cells to MIC90 for Mycobacterium bovis BCG ATCC 35743 dormant stage; type: toxicity, cell-based; settings: read-out: Selectivity Index
How it was run: (§2)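 Cytotoxicity was measured on human MCF-7, HCT116 and THP-1 cells by MTT assay, with paclitaxel as reference. The selectivity index is GI50 for the given cell line divided by MIC90 for the given mycobacterial strain and stage.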

[9] = Selectivity index, ratio of GI50 for human THP1 cells to MIC90 for Mycobacterium tuberculosis H37Ra ATCC 25177 active stage; type: toxicity, cell-based, THP-1; settings: read-out: Selectivity Index
How it was run: (§3)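 Cytotoxicity was measured on human MCF-7, HCT116 and THP-1 cells by MTT assay, with paclitaxel as reference. GI50 is the concentration inhibiting 50% of cell growth. The selectivity index is GI50 for the given cell line divided by MIC90 for the given mycobacterial strain and stage.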

Staphylococcus aureus [10] = test: Growth inhibition of Staphylococcus aureus at 10 ug/ml; type: functional; settings: read-out: GI
[11] = Selectivity index, ratio of GI50 for human MCF7 cells to MIC90 for Mycobacterium tuberculosis H37Ra ATCC 25177 active stage; type: toxicity, cell-based; settings: read-out: Selectivity Index; how it was run: as §3
[12] = Selectivity index, ratio of GI50 for human MCF7 cells to MIC90 for Mycobacterium bovis BCG ATCC 35743 active stage; type: toxicity, cell-based; settings: read-out: Selectivity Index; how it was run: as §3
Escherichia coli [13] = test: Growth inhibition of Escherichia coli at 10 ug/ml; type: functional; settings: read-out: GI
[14] = Cytotoxicity against human MCF7 cells by MTT assay; type: toxicity, cell-based; settings: for GI50: MCF7 cells; for GI90: mcf7
[15] = Selectivity index, ratio of GI50 for human THP1 cells to MIC90 for Mycobacterium bovis BCG ATCC 35743 dormant stage; type: toxicity, cell-based, THP-1; settings: read-out: Selectivity Index; how it was run: as §2
[16] = Antitubercular activity against Mycobacterium tuberculosis H37Ra ATCC 25177 active stage measured on day 8 by XTT reduction menadione based two-fold dilution assay; type: functional; settings: ATCC 25177, 192 h
How it was run: (§4)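 M. tuberculosis H37Ra ATCC 25177 was exposed to 0.7–100 μg/mL in two-fold steps (0.7, 1.5, 3.1 … 100). Active stage was read after 8 days and dormant stage after 12 days of incubation. Inhibition was read by XTT reduction menadione assay (XRMA), absorbance 470 nm. MIC90 is the concentration giving ≥90% inhibition (µg/mL).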

[17] = Cytotoxicity against human HCT116 cells by MTT assay; type: toxicity, cell-based, HCT-116; settings: for GI50: HCT116 cells; for GI90: hct-116
Pseudomonas aeruginosa [18] = test: Growth inhibition of Pseudomonas aeruginosa at 3 ug/ml; type: functional; settings: read-out: GI; how it was run: as §1
[19] = Antitubercular activity against Mycobacterium tuberculosis H37Ra ATCC 25177 active stage infected in human THP1 cells measured on day 8 by nitrate reductase assay; type: functional, THP-1; settings: ATCC 25177, 192 h
[20] = Antitubercular activity against Mycobacterium bovis BCG ATCC 35743 dormant stage measured on day 12 by nitrate reductase based two-fold dilution assay; type: functional, Mycobacterium bovis BCG str. ATCC 35743; settings: Mycobacterium tuberculosis variant bovis BCG, ATCC 35743, 288 h
Staphylococcus aureus [21] = test: Growth inhibition of Staphylococcus aureus at 3 ug/ml; type: functional; settings: read-out: GI; how it was run: as §1
[22] = Antitubercular activity against Mycobacterium tuberculosis H37Ra ATCC 25177 dormant stage measured on day 12 by XTT reduction menadione based two-fold dilution assay; type: functional; settings: ATCC 25177, 288 h; how it was run: as §4
[23] = Selectivity index, ratio of GI50 for human HCT116 cells to MIC90 for Mycobacterium tuberculosis H37Ra ATCC 25177 active stage; type: toxicity, cell-based, HCT-116; settings: read-out: Selectivity Index; how it was run: as §3
[24] = Selectivity index, ratio of GI50 for human HCT116 cells to MIC90 for Mycobacterium tuberculosis H37Ra ATCC 25177 dormant stage; type: toxicity, cell-based, HCT-116; settings: read-out: Selectivity Index; how it was run: as §2
[25] = Selectivity index, ratio of GI50 for human HCT116 cells to MIC90 for Mycobacterium bovis BCG ATCC 35743 dormant stage; type: toxicity, cell-based, HCT-116; settings: read-out: Selectivity Index; how it was run: as §2
[26] = Antitubercular activity against Mycobacterium bovis BCG ATCC 35743 active stage measured on day 8 by nitrate reductase based two-fold dilution assay; type: functional, Mycobacterium bovis BCG str. ATCC 35743; settings: Mycobacterium tuberculosis variant bovis BCG, ATCC 35743, 192 h
[27] = Selectivity index, ratio of GI50 for human MCF7 cells to MIC90 for Mycobacterium tuberculosis H37Ra ATCC 25177 dormant stage; type: toxicity, cell-based; settings: read-out: Selectivity Index; how it was run: as §2
[28] = Selectivity index, ratio of GI50 for human THP1 cells to MIC90 for Mycobacterium bovis BCG ATCC 35743 active stage; type: toxicity, cell-based, THP-1; settings: read-out: Selectivity Index; how it was run: as §3
[29] = Selectivity index, ratio of GI50 for human HCT116 cells to MIC90 for Mycobacterium bovis BCG ATCC 35743 active stage; type: toxicity, cell-based, HCT-116; settings: read-out: Selectivity Index; how it was run: as §3
Bacillus subtilis [30] = test: Growth inhibition of Bacillus subtilis at 10 ug/ml; type: functional; settings: read-out: GI
[31] = Selectivity index, ratio of GI50 for human THP1 cells to MIC90 for Mycobacterium tuberculosis H37Ra ATCC 25177 dormant stage; type: toxicity, cell-based, THP-1; settings: read-out: Selectivity Index; how it was run: as §2
Pseudomonas aeruginosa [32] = test: Growth inhibition of Pseudomonas aeruginosa at 30 ug/ml; type: functional; settings: read-out: GI
Escherichia coli [33] = test: Growth inhibition of Escherichia coli at 30 ug/ml; type: functional; settings: read-out: GI

| SMILES | MIC90 [1] | inhibition of growth at 30 µg/mL (Staphylococcus aureus [2]) | inhibition of growth at 3 µg/mL (Bacillus subtilis [3]) | GI50 [4] | GI90 [4] | inhibition of growth at 10 µg/mL (Pseudomonas aeruginosa [5]) | inhibition of growth at 3 µg/mL (Escherichia coli [6]) | inhibition of growth at 30 µg/mL (Bacillus subtilis [7]) | selectivity ratio [8] | selectivity ratio [9] | inhibition of growth at 10 µg/mL (Staphylococcus aureus [10]) | selectivity ratio [11] | selectivity ratio [12] | inhibition of growth at 10 µg/mL (Escherichia coli [13]) | GI50 [14] | GI90 [14] | selectivity ratio [15] | IC50 [16] | MIC90 [16] | GI50 [17] | other results |
| --- | --- | --- | --- | --- | --- | --- | --- | --- | --- | --- | --- | --- | --- | --- | --- | --- | --- | --- | --- | --- | --- |
| C/C(=N\Nc1nc(-c2ccccc2)cs1)c1sc(-c2ccccc2)nc1C | 12 µg/mL (≈ 30.7 µM) | 77.2% | 4.82% | > 100 µg/mL | > 100 µg/mL | 53.8% | 17.5% | 75.5% | 5 | 11 | 53.6% | 11 | 5 | 56.6% | > 100 µg/mL | > 100 µg/mL | 5 | 0.17 µg/mL (≈ 0.435 µM) | 9.46 µg/mL (≈ 24.2 µM) | > 100 µg/mL | GI90 [17]: > 100 µg/mL; inhibition of growth at 3 µg/mL (Pseudomonas aeruginosa [18]): 10.2%; MIC90 [19]: 15.6 µg/mL (≈ 39.9 µM); IC50 [20]: 7.95 µg/mL (≈ 20.4 µM); MIC90 [20]: 18.7 µg/mL (≈ 47.9 µM); inhibition of growth at 3 µg/mL (Staphylococcus aureus [21]): 11.6%; IC50 [22]: 0.98 µg/mL (≈ 2.51 µM); MIC90 [22]: 12.8 µg/mL (≈ 32.7 µM); selectivity ratio [23]: 11; selectivity ratio [24]: 8; selectivity ratio [25]: 5; IC50 [26]: 8.75 µg/mL (≈ 22.4 µM); MIC90 [26]: 21.2 µg/mL (≈ 54.3 µM); selectivity ratio [27]: 8; selectivity ratio [28]: 5; selectivity ratio [29]: 5; inhibition of growth at 10 µg/mL (Bacillus subtilis [30]): 50.1%; selectivity ratio [31]: 8; inhibition of growth at 30 µg/mL (Pseudomonas aeruginosa [32]): 78.2%; inhibition of growth at 30 µg/mL (Escherichia coli [33]): 78.5% |
| C/C(=N\Nc1nc(-c2ccc(C)cc2)cs1)c1sc(C)nc1C | 82.8 µg/mL (≈ 242 µM) | 72% | 76.9% | > 100 µg/mL | > 100 µg/mL | 83.5% | 79.8% | 69.9% | 10 | 1 | 82.4% | 1 | 1 | 83.3% | > 100 µg/mL | > 100 µg/mL | 10 | 11.1 µg/mL (≈ 32.3 µM) | > 100 µg/mL | > 100 µg/mL | GI90 [17]: > 100 µg/mL; inhibition of growth at 3 µg/mL (Pseudomonas aeruginosa [18]): 79.6%; MIC90 [19]: 74.3 µg/mL (≈ 217 µM); IC50 [20]: 9.67 µg/mL (≈ 28.2 µM); MIC90 [20]: 83.2 µg/mL (≈ 243 µM); inhibition of growth at 3 µg/mL (Staphylococcus aureus [21]): 78.6%; IC50 [22]: 8.35 µg/mL (≈ 24.4 µM); MIC90 [22]: 65.8 µg/mL (≈ 192 µM); selectivity ratio [23]: 1; selectivity ratio [24]: 2; selectivity ratio [25]: 10; IC50 [26]: 17.9 µg/mL (≈ 52.4 µM); MIC90 [26]: 54.8 µg/mL (≈ 160 µM); selectivity ratio [27]: 2; selectivity ratio [28]: 1; selectivity ratio [29]: 1; inhibition of growth at 10 µg/mL (Bacillus subtilis [30]): 81%; selectivity ratio [31]: 2; inhibition of growth at 30 µg/mL (Pseudomonas aeruginosa [32]): 72.8%; inhibition of growth at 30 µg/mL (Escherichia coli [33]): 73.7% |
| COc1ccc(-c2csc(N/N=C(\C)c3sc(C)nc3C)n2)cc1 | 46.2 µg/mL (≈ 129 µM) | 67.2% | 70.7% | > 100 µg/mL | > 100 µg/mL | 73.5% | 74.4% | 64.7% | 12 | 1 | 72.7% | 1 | 1 | 74.3% | > 100 µg/mL | > 100 µg/mL | 12 | 0.88 µg/mL (≈ 2.45 µM) | 74.1 µg/mL (≈ 207 µM) | > 100 µg/mL | GI90 [17]: > 100 µg/mL; inhibition of growth at 3 µg/mL (Pseudomonas aeruginosa [18]): 73.6%; MIC90 [19]: 48.2 µg/mL (≈ 135 µM); IC50 [20]: 8.41 µg/mL (≈ 23.5 µM); MIC90 [20]: 24 µg/mL (≈ 67.1 µM); inhibition of growth at 3 µg/mL (Staphylococcus aureus [21]): 72.8%; IC50 [22]: 1.24 µg/mL (≈ 3.46 µM); MIC90 [22]: 20.5 µg/mL (≈ 57.2 µM); selectivity ratio [23]: 1; selectivity ratio [24]: 5; selectivity ratio [25]: 12; IC50 [26]: 7.37 µg/mL (≈ 20.6 µM); MIC90 [26]: 67.3 µg/mL (≈ 188 µM); selectivity ratio [27]: 5; selectivity ratio [28]: 1; selectivity ratio [29]: 1; inhibition of growth at 10 µg/mL (Bacillus subtilis [30]): 70.6%; selectivity ratio [31]: 5; inhibition of growth at 30 µg/mL (Pseudomonas aeruginosa [32]): 67.8%; inhibition of growth at 30 µg/mL (Escherichia coli [33]): 69.2% |
